Data as given in ChEMBL document CHEMBL1131093, “ATP-Citrate lyase as a target for hypolipidemic intervention. 2. Synthesis and evaluation of (3R,5S)-omega-substituted-3-carboxy-3, 5-dihydroxyalkanoic acids and their gamma-lactone prodrugs as inhibitors of the enzyme in vitro and in vivo” (J Med Chem, 1998).
Where “and” joins values, the source holds several entries; their conditions need not be identical. Equal entries are not always repeated.

How the values were obtained:
[1] = system: HepG2; experiment: Inhibition of ATP levels in HepG2 cells was measured at 15 uM concentration.; type: functional, Homo sapiens; set-up: scale not given: the % may be the effect or the level left
How it was run: (§1)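 Compounds were applied to HepG2 cells as their γ-lactone prodrugs. De novo cholesterol synthesis, fatty acid synthesis and cellular ATP levels were each expressed as % of control. Significance was marked at p < 0.001.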

[2] = system: HepG2; experiment: Inhibition of cholesterol synthesis in HepG2 cells was measured at 5 uM concentration.; type: functional, Homo sapiens; set-up: scale not given: the % may be the effect or the level left; how it was run: as §1
[3] = system: HepG2; experiment: (§2) Inhibition of fatty acid synthesis in HepG2 cells was measured at 15 uM concentration.; type: functional, Homo sapiens; set-up: scale not given: the % may be the effect or the level left; how it was run: as §1
[4] = system: HepG2; experiment: Inhibition of ATP levels in HepG2 cells was measured at 30 uM concentration.; type: functional, Homo sapiens; set-up: scale not given: the % may be the effect or the level left; how it was run: as §1
[5] = system: HepG2; experiment: Inhibition of fatty acid synthesis in HepG2 cells was measured at 30 uM concentration.; type: functional, Homo sapiens; set-up: scale not given: the % may be the effect or the level left; how it was run: as §1
[6] = system: HepG2; experiment: as §2; type: functional, Homo sapiens; set-up: scale not given: the % may be the effect or the level left; how it was run: as §1; remark: listed apart in the source
[7] = system: HepG2; experiment: Inhibition of fatty acid synthesis in HepG2 cells was measured at 5 uM concentration.; type: functional, Homo sapiens; set-up: scale not given: the % may be the effect or the level left; how it was run: as §1
[8] = system: HepG2; experiment: Inhibition of cholesterol synthesis in HepG2 cells was measured at 15 uM concentration.; type: functional, Homo sapiens; set-up: scale not given: the % may be the effect or the level left; how it was run: as §1
[9] = system: HepG2; experiment: Inhibition of cholesterol synthesis in HepG2 cells was measured at 30 uM concentration.; type: functional, Homo sapiens; set-up: scale not given: the % may be the effect or the level left; how it was run: as §1
[10] = system: HepG2; experiment: Inhibition of ATP levels in HepG2 cells was measured at 5 uM concentration.; type: functional, Homo sapiens; set-up: scale not given: the % may be the effect or the level left; how it was run: as §1
[11] = target: T1, ATP-citrate synthase (Rattus norvegicus, UniProt P16638); experiment: Inhibitory activity was tested against rat ATP-Citrate Lyase (ACL) enzyme
T1 sequence (P16638 whole entry): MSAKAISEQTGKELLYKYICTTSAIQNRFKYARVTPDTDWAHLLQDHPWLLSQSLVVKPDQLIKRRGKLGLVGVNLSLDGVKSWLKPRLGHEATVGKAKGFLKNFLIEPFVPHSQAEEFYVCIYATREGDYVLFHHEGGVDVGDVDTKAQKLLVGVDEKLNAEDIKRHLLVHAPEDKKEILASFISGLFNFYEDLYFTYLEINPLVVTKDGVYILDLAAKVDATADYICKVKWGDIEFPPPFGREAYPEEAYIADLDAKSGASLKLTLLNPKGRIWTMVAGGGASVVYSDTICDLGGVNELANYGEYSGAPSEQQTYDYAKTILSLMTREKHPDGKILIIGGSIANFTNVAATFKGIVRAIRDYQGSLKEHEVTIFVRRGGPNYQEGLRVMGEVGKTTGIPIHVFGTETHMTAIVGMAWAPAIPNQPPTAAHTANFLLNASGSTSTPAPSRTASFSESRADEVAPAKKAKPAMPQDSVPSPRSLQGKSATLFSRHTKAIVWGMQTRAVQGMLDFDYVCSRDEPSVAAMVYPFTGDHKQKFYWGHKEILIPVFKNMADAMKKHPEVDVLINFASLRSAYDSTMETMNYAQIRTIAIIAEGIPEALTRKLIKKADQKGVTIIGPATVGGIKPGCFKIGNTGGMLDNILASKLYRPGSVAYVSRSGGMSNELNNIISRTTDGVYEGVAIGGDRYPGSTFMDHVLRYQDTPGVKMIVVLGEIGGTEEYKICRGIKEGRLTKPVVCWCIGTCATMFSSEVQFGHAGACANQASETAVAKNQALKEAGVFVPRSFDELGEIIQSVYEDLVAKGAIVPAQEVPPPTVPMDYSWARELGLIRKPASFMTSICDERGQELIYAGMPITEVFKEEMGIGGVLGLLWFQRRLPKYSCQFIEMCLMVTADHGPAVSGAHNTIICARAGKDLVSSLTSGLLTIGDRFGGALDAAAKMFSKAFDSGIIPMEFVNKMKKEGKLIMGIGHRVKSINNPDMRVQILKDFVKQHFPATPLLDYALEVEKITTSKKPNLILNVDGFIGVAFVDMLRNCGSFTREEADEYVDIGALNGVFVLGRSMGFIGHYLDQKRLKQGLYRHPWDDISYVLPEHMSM

[12] = target: T2, ATP-citrate synthase (Homo sapiens, UniProt P53396); experiment: Inhibitory activity was tested against human recombinant ATP-Citrate Lyase (ACL) enzyme
T2 sequence (P53396 whole entry): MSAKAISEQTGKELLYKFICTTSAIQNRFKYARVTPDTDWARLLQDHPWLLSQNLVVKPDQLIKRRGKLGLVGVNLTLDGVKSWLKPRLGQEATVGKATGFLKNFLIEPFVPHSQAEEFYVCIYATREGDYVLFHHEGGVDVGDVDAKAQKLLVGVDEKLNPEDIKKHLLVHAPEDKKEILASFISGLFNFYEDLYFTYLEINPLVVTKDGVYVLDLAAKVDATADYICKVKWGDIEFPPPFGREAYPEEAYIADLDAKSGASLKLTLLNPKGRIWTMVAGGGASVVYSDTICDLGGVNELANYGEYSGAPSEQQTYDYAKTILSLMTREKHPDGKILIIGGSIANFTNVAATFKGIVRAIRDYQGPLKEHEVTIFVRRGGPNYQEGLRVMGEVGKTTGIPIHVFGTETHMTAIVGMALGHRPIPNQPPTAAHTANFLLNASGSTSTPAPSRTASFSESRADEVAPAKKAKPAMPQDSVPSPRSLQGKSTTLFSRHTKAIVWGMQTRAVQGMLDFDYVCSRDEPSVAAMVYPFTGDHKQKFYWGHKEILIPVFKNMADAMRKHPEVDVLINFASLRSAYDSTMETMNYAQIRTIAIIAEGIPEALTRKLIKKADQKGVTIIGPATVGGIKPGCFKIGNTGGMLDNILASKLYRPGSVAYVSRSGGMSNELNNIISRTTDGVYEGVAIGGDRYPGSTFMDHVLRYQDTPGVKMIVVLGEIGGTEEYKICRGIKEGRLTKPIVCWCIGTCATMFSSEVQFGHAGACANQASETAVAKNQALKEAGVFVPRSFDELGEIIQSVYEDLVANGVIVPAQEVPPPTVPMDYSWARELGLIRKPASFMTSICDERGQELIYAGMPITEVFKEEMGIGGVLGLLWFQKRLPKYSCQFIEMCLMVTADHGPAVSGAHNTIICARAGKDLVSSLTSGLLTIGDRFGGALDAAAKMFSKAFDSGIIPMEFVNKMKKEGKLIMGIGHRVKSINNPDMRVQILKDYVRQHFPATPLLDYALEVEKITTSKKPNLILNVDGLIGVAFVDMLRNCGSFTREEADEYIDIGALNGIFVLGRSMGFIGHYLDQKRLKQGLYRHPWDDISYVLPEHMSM
How it was run: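 Recombinant human ACL enzyme. Compounds purified as γ-lactones were hydrolysed back to the open hydroxy diacid with excess aqueous NaOH before being added to the assay buffer mix. Potency is reported as the reversible Ki for enzyme inhibition.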

[13] = system: HepG2; experiment: Inhibition of ATP levels in HepG2 cells was measured at 100 uM concentration.; type: functional, Homo sapiens; set-up: scale not given: the % may be the effect or the level left; how it was run: as §1
[14] = system: HepG2; experiment: Inhibition of cholesterol synthesis in HepG2 cells was measured at 100 uM concentration.; type: functional, Homo sapiens; set-up: scale not given: the % may be the effect or the level left; how it was run: as §1
[15] = system: Rattus norvegicus; experiment: % Reduction of plasma triglyceride in the rat was measured at dose 37.5 mg/kg/d; type: functional
How it was run: (§3)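 Male Sprague-Dawley rats were kept on a reverse 12 h light/12 h dark cycle with free access to RM1 powdered diet and water. Compound was given orally by gavage as two doses 24 h apart. Blood was drawn mid dark cycle, 4 h after the second dose, into EDTA. Plasma was separated at 1500g for 15 min. Triglyceride was measured enzymatically (GPO-PAP) and reported as % reduction from control.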

[16] = system: HepG2; experiment: Inhibition of ATP levels in HepG2 cells was measured at 10 uM concentration.; type: functional, Homo sapiens; set-up: scale not given: the % may be the effect or the level left; how it was run: as §1
[17] = system: HepG2; experiment: Inhibition of fatty acid synthesis in HepG2 cells was measured at 3 uM concentration.; type: functional, Homo sapiens; set-up: scale not given: the % may be the effect or the level left; how it was run: as §1
[18] = system: HepG2; experiment: Inhibition of fatty acid synthesis in HepG2 cells was measured at 10 uM concentration.; type: functional, Homo sapiens; set-up: scale not given: the % may be the effect or the level left; how it was run: as §1
[19] = system: HepG2; experiment: Inhibition of ATP levels in HepG2 cells was measured at 28.2 uM concentration.; type: functional, Homo sapiens; set-up: scale not given: the % may be the effect or the level left
[20] = system: HepG2; experiment: Inhibition of cholesterol synthesis in HepG2 cells was measured at 3 uM concentration.; type: functional, Homo sapiens; set-up: scale not given: the % may be the effect or the level left; how it was run: as §1
[21] = system: HepG2; experiment: Inhibition of cholesterol synthesis in HepG2 cells was measured at 10 uM concentration.; type: functional, Homo sapiens; set-up: scale not given: the % may be the effect or the level left; how it was run: as §1
[22] = system: HepG2; experiment: Inhibition of ATP levels in HepG2 cells was measured at 3 uM concentration.; type: functional, Homo sapiens; set-up: scale not given: the % may be the effect or the level left; how it was run: as §1
[23] = system: Rattus norvegicus; experiment: % Reduction of plasma triglyceride in the rat was measured at dose 75 mg/kg/d; type: functional; how it was run: as §3
[24] = system: HepG2; experiment: Inhibition of ATP levels in HepG2 cells was measured at 1 uM concentration.; type: functional, Homo sapiens; set-up: scale not given: the % may be the effect or the level left; how it was run: as §1

Structure (SMILES): O=C(O)C[C@@]1(O)C[C@@H](CCCCCCc2ccc(Cl)cc2Cl)OC1=O (stereo in doubt; (-)-77)
- Control [1]: 99% and 98%
- Control [2]: 105%
- Control [3]: 90%
- Control [4]: 98%
- Control [5]: 39%
- Control [6]: 82%
- Control [7]: 123%
- Control [8]: 37% and 33%
- Control [9]: 9%
- Control [10]: 101%

Structure (SMILES): O=C(O)C[C@@](O)(C[C@H](O)CCCCCCc1ccc(Cl)cc1Cl)C(=O)O (stereo in doubt; 45)
- Ki [11]: 1000 nM
- Ki [12]: 1000 nM
- Control [13]: 104%
- Control [14]: 84%

Structure (SMILES): Cc1cn(-c2cc(Cl)ccc2CCCCCC[C@@H]2C[C@](O)(CC(=O)O)C(=O)O2)cc1C
- Reduction [15]: 10%
- Control [16]: 96% and 101%
- Control [17]: 102%
- Control [18]: 75% and 89%
- Control [19]: 96%
- Control [20]: 104%
- Control [21]: 82%
- Control [22]: 98%
- Reduction [23]: 20%

Structure (SMILES): O=C(O)[C@H](O)[C@@]1(O)C[C@@H](CCCCCCc2ccc(Cl)cc2Cl)OC1=O
- Control [16]: 106%
- Control [17]: 74%
- Control [18]: 76%
- Control [24]: 103%
- Control [20]: 69%
- Control [21]: 86%
- Control [22]: 100%
